Data taken from ChEMBL document CHEMBL5096186, “Design, Synthesis, and Biological Evaluation of Novel Pyrimido[4,5-b]indole Derivatives Against Gram-Negative Multidrug-Resistant Pathogens” (J Med Chem, 2021).
Converted amounts (≈) assume the structure as drawn.

What was measured:
Staphylococcus aureus [1] = assay: Antibacterial activity against methicillin-resistant Staphylococcus aureus strains 15 1 to 4 assessed as reduction in bacterial growth incubated for 18 to 20 hrs by CLSI based microdilution method; format: functional; conditions: time 18-20 hrs
Summary of the method: (§1)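 Broth microdilution per CLSI. Compounds dissolved in DMSO (levofloxacin and meropenem in water) as 64 μg/mL stock, then serial twofold dilutions in broth giving 64 to 0.008 μg/mL. […] Clinical isolates tested as several strains per group; racemic GP-1 served as positive control; values given as MIC ranges.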

[2] = system: Staphylococcus epidermidis; assay: Antibacterial activity against methicillin-sensitive Staphylococcus epidermidis strains 15 1 to 4 assessed as reduction in bacterial growth incubated for 18 to 20 hrs by CLSI based microdilution method; format: functional; conditions: time 18-20 hrs; summary of the method: as §1
[3] = system: Staphylococcus epidermidis; assay: Antibacterial activity against methicillin-resistant Staphylococcus epidermidis strains 15 1 to 4 assessed as reduction in bacterial growth incubated for 18 to 20 hrs by CLSI based microdilution method; format: functional; conditions: time 18-20 hrs; summary of the method: as §1
Escherichia coli [4] = assay: Antibacterial activity against ESBL-producing Escherichia coli ATCC 35218 strains 15 1 to 3 assessed as reduction in bacterial growth incubated for 18 to 20 hrs by CLSI based microdilution method; format: functional; conditions: time 18-20 hrs
Summary of the method: (§2)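 CLSI broth microdilution. Compounds in DMSO (levofloxacin and meropenem in water), serial twofold dilutions in broth, 64 to 0.008 μg/mL. […] Results reported as MIC ranges across strains.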

Escherichia coli [5] = assay: Antibacterial activity against Escherichia coli ATCC 35218 strains 15 1 to 3 assessed as reduction in bacterial growth incubated for 18 to 20 hrs by CLSI based microdilution method; format: functional; conditions: time 18-20 hrs; summary of the method: as §2
Staphylococcus aureus [6] = assay: Antibacterial activity against methicillin-sensitive Staphylococcus aureus strains 15 1 to 4 assessed as reduction in bacterial growth incubated for 18 to 20 hrs by CLSI based microdilution method; format: functional; conditions: time 18-20 hrs; summary of the method: as §1
Pseudomonas aeruginosa [7] = assay: Antibacterial activity against multidrug resistant Pseudomonas aeruginosa strains 15 1 to 3 assessed as reduction in bacterial growth incubated for 18 to 20 hrs by CLSI based microdilution method; format: functional; conditions: time 18-20 hrs; summary of the method: as §1
Pseudomonas aeruginosa [8] = assay: Antibacterial activity against wild type Pseudomonas aeruginosa ATCC 27853 assessed as reduction in bacterial growth incubated for 18 to 20 hrs by CLSI based microdilution method; format: functional; conditions: time 18-20 hrs; summary of the method: as §2
Escherichia coli [9] = assay: Antibacterial activity against ESBL-producing multidrug resistant Escherichia coli assessed as reduction in bacterial growth incubated for 18 to 20 hrs by CLSI based microdilution method; format: functional; conditions: time 18-20 hrs; summary of the method: as §1
Klebsiella pneumoniae [10] = assay: Antibacterial activity agains wild type Klebsiella pneumoniae ATCC BAA-2470 assessed as reduction in bacterial growth incubated for 18 to 20 hrs by CLSI based microdilution method; format: functional; conditions: time 18-20 hrs; summary of the method: as §1
[11] = Metabolic stability in human liver microsome assessed as intrinsic clearance at 0.1 uM in presence of NADPH incubated upto 60 mins by LC-MS/MS analysis; format: ADME; conditions: microsomes, 1 h
Summary of the method: (§3)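 Compound at 0.1 μM final, in 0.01% DMSO with 0.005% BSA. Incubated with rat or human liver microsomes at 0.33 mg/mL in 0.1 M Tris-HCl, pH 7.4, with 5 mM MgCl₂ and 1 mM NADPH, at 37 °C. Samples at 0, 7, 17, 30 and 60 min quenched with cold methanol and analysed by LC-MS/MS. Half-life, Cl_int and MF% derived as previously described.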

[12] = target: hERG (KCNH2) potassium channel (Homo sapiens, UniProt Q12809); assay: Inhibition of hERG potassium channel assessed as maximum inhibition rate at 40 uM at -80 mV holding potential incubated for 120 seconds by whole cell-automated voltage clamp analysis assay relative to control; format: toxicity; conditions: time 120 sec
Sequence of hERG (KCNH2) potassium channel (Q12809 whole entry): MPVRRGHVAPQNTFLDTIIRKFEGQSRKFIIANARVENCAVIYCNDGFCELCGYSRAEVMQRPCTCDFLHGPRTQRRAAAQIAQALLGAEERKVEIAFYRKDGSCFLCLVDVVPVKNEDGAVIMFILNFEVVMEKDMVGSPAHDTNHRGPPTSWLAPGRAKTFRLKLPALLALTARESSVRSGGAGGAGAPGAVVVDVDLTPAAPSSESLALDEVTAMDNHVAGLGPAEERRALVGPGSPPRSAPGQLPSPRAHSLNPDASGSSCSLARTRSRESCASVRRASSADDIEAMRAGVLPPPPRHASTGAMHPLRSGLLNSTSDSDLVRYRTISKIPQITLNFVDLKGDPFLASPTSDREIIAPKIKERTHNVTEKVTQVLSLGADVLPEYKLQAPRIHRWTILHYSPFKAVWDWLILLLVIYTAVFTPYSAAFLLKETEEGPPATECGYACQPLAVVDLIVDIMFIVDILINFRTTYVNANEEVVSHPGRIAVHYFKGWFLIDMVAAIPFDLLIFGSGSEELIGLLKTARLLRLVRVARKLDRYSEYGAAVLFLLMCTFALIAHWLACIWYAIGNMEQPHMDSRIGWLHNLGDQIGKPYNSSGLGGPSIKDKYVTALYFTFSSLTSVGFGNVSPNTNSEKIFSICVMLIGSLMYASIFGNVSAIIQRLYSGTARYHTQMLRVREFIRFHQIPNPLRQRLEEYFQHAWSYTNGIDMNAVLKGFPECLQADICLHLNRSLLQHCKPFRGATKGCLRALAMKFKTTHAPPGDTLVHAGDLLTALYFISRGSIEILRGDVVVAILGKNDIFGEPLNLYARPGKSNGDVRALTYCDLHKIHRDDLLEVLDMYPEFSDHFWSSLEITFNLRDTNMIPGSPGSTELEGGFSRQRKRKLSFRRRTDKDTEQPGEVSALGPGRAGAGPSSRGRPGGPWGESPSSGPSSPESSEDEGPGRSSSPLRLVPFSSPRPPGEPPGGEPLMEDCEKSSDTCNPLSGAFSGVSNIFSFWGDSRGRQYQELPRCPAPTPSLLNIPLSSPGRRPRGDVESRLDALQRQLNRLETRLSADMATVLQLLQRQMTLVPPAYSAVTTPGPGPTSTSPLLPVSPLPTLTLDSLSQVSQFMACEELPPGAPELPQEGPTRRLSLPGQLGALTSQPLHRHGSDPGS
Summary of the method: (§4)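 Automated whole-cell patch clamp, holding potential −80 mV. Voltage protocol applied every 20 s. Baseline set with external solution containing 0.1% DMSO and stabilised 3 min. Compound applied until steady state, at least 3 min, then washout. Maximum tested concentration 40 μM, or 3 μM for cisapride as positive control.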

Klebsiella pneumoniae [13] = assay: Antibacterial activity against KPC2-producing multidrug resistant Klebsiella pneumoniae assessed as reduction in bacterial growth incubated for 18 to 20 hrs by CLSI based microdilution method; format: functional; conditions: time 18-20 hrs; summary of the method: as §1
[14] = Metabolic stability in human liver microsome assessed as elimination half life at 0.1 uM in presence of NADPH incubated upto 60 mins by LC-MS/MS analysis; format: ADME; conditions: liver microsomes, read-out: beta t1/2; summary of the method: as §3
Pseudomonas aeruginosa [15] = assay: Antibacterial activity against IMP4-producing multidrug resistant Pseudomonas aeruginosa assessed as reduction in bacterial growth incubated for 18 to 20 hrs by CLSI based microdilution method; format: functional; conditions: time 18-20 hrs; summary of the method: as §1
Acinetobacter baumannii [16] = assay: Antibacterial activity agains OXA23-producing multidrug resistant Acinetobacter baumannii assessed as reduction in bacterial growth incubated for 18 to 20 hrs by CLSI based microdilution method; format: functional; conditions: time 18-20 hrs; summary of the method: as §1
[17] = Metabolic stability in rat liver microsome assessed as intrinsic clearance at 0.1 uM in presence of NADPH incubated upto 60 mins by LC-MS/MS analysis; format: ADME; conditions: microsomes, 1 h; summary of the method: as §3
Escherichia coli [18] = assay: Antibacterial activity against multidrug resistant wild type Escherichia coli NCTC 13353 assessed as reduction in bacterial growth incubated for 18 to 20 hrs by CLSI based microdilution method; format: functional; conditions: time 18-20 hrs; summary of the method: as §1
[19] = target: Voltage-gated inwardly rectifying potassium channel KCNH2 (Homo sapiens, UniProt Q12809); assay: Inhibition of hERG potassium channel assessed as […] at -80 mV holding potential incubated for 120 seconds by whole cell-automated voltage clamp analysis assay; format: toxicity; summary of the method: as §4
Sequence of Voltage-gated inwardly rectifying potassium channel KCNH2 (Q12809 whole entry): as above

Klebsiella pneumoniae [20] = assay: Antibacterial activity agains wild type Klebsiella pneumoniae ATCC BAA-1705 assessed as reduction in bacterial growth incubated for 18 to 20 hrs by CLSI based microdilution method; format: functional; conditions: time 18-20 hrs; summary of the method: as §2
[21] = Metabolic stability in human liver microsome assessed as metabolic bioavailability at 0.1 uM in presence of NADPH incubated upto 60 mins by LC-MS/MS analysis; format: ADME; conditions: liver microsomes; summary of the method: as §3
[22] = Metabolic stability in rat liver microsome assessed as metabolic bioavailability at 0.1 uM in presence of NADPH incubated upto 60 mins by LC-MS/MS analysis; format: ADME; conditions: liver microsomes; summary of the method: as §3
[23] = Metabolic stability in rat liver microsome assessed as elimination half life at 0.1 uM in presence of NADPH incubated upto 60 mins by LC-MS/MS analysis; format: ADME; conditions: liver microsomes, read-out: beta t1/2; summary of the method: as §3
Escherichia coli [24] = assay: Antibacterial activity against multidrug resistant wild type Escherichia coli ATCC BAA-2340 assessed as reduction in bacterial growth incubated for 18 to 20 hrs by CLSI based microdilution method; format: functional; conditions: time 18-20 hrs; summary of the method: as §1
Acinetobacter baumannii [25] = assay: Antibacterial activity against wild type Acinetobacter baumannii NCTC 13304 assessed as reduction in bacterial growth incubated for 18 to 20 hrs by CLSI based microdilution method; format: functional; conditions: time 18-20 hrs; summary of the method: as §1

Row | SMILES | MIC (Staphylococcus aureus [1]) | MIC [2] | MIC [3] | MIC (Escherichia coli [4]) | MIC (Escherichia coli [5]) | MIC (Staphylococcus aureus [6]) | MIC (Pseudomonas aeruginosa [7]) | inhibition at 2 min, 40 µM [12] | IC50 [19] | further results
1 | CCC(CN)=C1CN(c2nc(N)nc3[nH]c4c(NC)cc(F)cc4c23)C1 | 4 µg/mL (≈ 11.3 µM) | 2 µg/mL (≈ 5.63 µM) | 4 µg/mL (≈ 11.3 µM) | 4 µg/mL (≈ 11.3 µM) | 2 µg/mL (≈ 5.63 µM) | > 4 µg/mL | ≥ 16 µg/mL | – | – | –
2 | CNc1cc(F)cc2c1[nH]c1nc(Oc3cnc(C)nc3)nc(N3CC(=C(CN)C(C)C)C3)c12 | – | < 0.008 µg/mL | – | 0.125 µg/mL (≈ 0.27 µM) | 0.03 µg/mL (≈ 0.0649 µM) | < 0.008 µg/mL | 1 µg/mL (≈ 2.16 µM) | 26.5% | > 40 µM | MIC (Pseudomonas aeruginosa [8]): 2 µg/mL (≈ 4.32 µM); MIC (Escherichia coli [9]): 1 µg/mL (≈ 2.16 µM); MIC (Klebsiella pneumoniae [10]): 2 µg/mL (≈ 4.32 µM); CLH [11]: 55.2 mL/min/g; MIC (Klebsiella pneumoniae [13]): 2 µg/mL (≈ 4.32 µM); half-life at 0.1 µM [14]: 38 min; MIC (Pseudomonas aeruginosa [15]): 4 µg/mL (≈ 8.65 µM); MIC (Acinetobacter baumannii [16]): 0.5 µg/mL (≈ 1.08 µM); CLH [17]: 118.3 mL/min/g; MIC (Escherichia coli [18]): 0.5 µg/mL (≈ 1.08 µM); MIC (Klebsiella pneumoniae [20]): 4 µg/mL (≈ 8.65 µM); Fh at 1 h, 0.1 µM [21]: 26.2%; Fh at 1 h, 0.1 µM [22]: 27.3%; half-life at 0.1 µM [23]: 17.8 min; MIC (Escherichia coli [24]): 0.5 µg/mL (≈ 1.08 µM); MIC (Acinetobacter baumannii [25]): 0.5 µg/mL (≈ 1.08 µM)
3 | CNc1cc(F)cc2c1[nH]c1nc(Oc3cnc(C)nc3)nc(N3CC(=CCN)C3)c12 | 0.5 µg/mL (≈ 1.19 µM) | 0.25 µg/mL (≈ 0.595 µM) | 0.25 µg/mL (≈ 0.595 µM) | 8 µg/mL (≈ 19 µM) | 0.5 µg/mL (≈ 1.19 µM) | 0.5 µg/mL (≈ 1.19 µM) | ≥ 16 µg/mL | – | – | –
4 | CNc1cc(F)cc2c1[nH]c1nc(Oc3cnc(C)nc3)nc(N3CC(=C(F)CN)C3)c12 | 0.015 µg/mL (≈ 0.0342 µM) | 0.125 µg/mL (≈ 0.285 µM) | 0.015 µg/mL (≈ 0.0342 µM) | 0.25 µg/mL (≈ 0.57 µM) | 0.06 µg/mL (≈ 0.137 µM) | 0.015 µg/mL (≈ 0.0342 µM) | > 16 µg/mL | 3.2% | > 40 µM | –
